High-throughput results: PubChem BioAssay, several laboratories
NRP1-CendR mod – NRP-1/CendR interaction modulation; O14786; FAM-RPARPAR peptide binding to NRP-1, fluorescence polarization; inhibition, % at 25 µM; actives 0.85% (n = 360,000); AID 602438;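 active means inhibition or corrected inhibition above about 18%, plus a signal ratio from 0.5 to 1.5, limit read from the data, passing the limit was not always enough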
PLC-beta3 inh – PLC-beta3 (human) inhibition, primary screen | Purified PLC-beta3, fluorogenic substrate, fluorescence | inhibition, % at 12.2 µM | actives 0.18% (n = 370,000);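 further: 0% = median of compound wells on plate and 100% = full blocker control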
PLC-gamma1 inh – inhibitors of human phospholipase C gamma1. purified PLC-gamma1, fluorogenic substrate, fluorescence. inhibition, % at 12.2 µM. actives 0.84% (n = 370,000); in the data active means inhibition above about 9.5%
DDE Tn7 FP inh – DD(E)-Tn7 binding inhibition, primary FP screen. P02675. FP displacement of FITC-Tn7 peptide from fibrin DD(E); 0% = median of compound wells per plate. inhibition, % at 8.3 µM. actives 0.13% (n = 370,000);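 active means inhibition above the mean of compounds falling within the control limits plus 3 SD of them, cut at about 14% in these data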;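 further: 0% = plate median of compound wells and 100% = 10 µM Aha-Tn7 peptide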
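Test system: human clot-derived fibrin DD(E) complex / Quantity: 2 µM final DD(E) protein / Incubation: 10 min plus 3 h, room temperature / Measured by: fluorescence polarization / Benchmarks: high control of 10 µM Aha-Tn7 peptide / Replicates: singlicate testing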
KLK7 zymogen act – activates the human kallikrein-7 zymogen. P49862. purified proKLK7, EDANS-DABCYL substrate fluorescence; 100% is mature enzyme control, 0% vehicle. activation, % at 7 µM. actives 0.9% (n = 370,000). AID 652039;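 active means activation above the mean of all tested compounds plus 3 SD, computed per campaign excluding outliers beyond control limits, cut at about 13% in these data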
Target sequence (P49862 whole entry, looked up): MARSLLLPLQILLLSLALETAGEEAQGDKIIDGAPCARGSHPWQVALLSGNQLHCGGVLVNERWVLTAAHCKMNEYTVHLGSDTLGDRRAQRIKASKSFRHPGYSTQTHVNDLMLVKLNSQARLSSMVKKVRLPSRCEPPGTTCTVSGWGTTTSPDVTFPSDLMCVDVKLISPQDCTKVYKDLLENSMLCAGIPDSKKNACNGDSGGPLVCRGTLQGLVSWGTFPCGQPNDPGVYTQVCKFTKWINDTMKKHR
Tn6 DDE FP – disrupts Tn6 cyclic peptide binding to fibrin D-Dimer-E complex. Fibrin DD(E) TRITC-Tn6 fluorescence polarization displacement. inhibition, % at 8.3 µM. actives 0.21% (n = 370,000). AID 720509;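 active means inhibition above a per-campaign cutoff: mean of compounds within control limits plus 3 SD, cut at about 15% in these data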;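 further: 0% = median of all compound wells on the plate and 100% = blocking peptide control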
PLCg1 ctr – counter-screen for PLC-beta3 inhibitors: inhibitors of human PLC-gamma1; shares compounds with PLC-gamma1 inh; purified PLC-gamma1, fluorogenic substrate, fluorescence; inhibition, % at 12.3 µM; actives 3.1% (n = 3,300); AID 743258; in the data active means inhibition above about 9.5%
PLCb3 confirm – human PLC-beta3 inhibition, confirmation | purified PLC-beta3, fluorogenic substrate fluorescence | shares compounds with PLC-gamma1 inh | AID 743261 | inhibition, % at 12.3 µM | actives 1% (n = 3,300)
The depositor's hits bear a star; · = no result given. Most compounds without a hit are left out; they make up all but 3% or so of the library. Unless noted, no stated cut-off is given here; in the data, active means inhibition above about 11%; inactive means the rest.

SMILES	NRP1-CendR mod	PLC-beta3 inh	PLC-gamma1 inh	DDE Tn7 FP inh	KLK7 zymogen act	Tn6 DDE FP	PLCg1 ctr	PLCb3 confirm
O=C1c2cc(CO)cc(O)c2C(=O)c2c(O[C@@H]3OC(CO)[C@@H](O)[C@@H](O)[C@@H]3O)cccc21 (some centres not stated)	-5	-8	-4	-8	1	-1	·	·
Cc1cc2oc(C(=O)NCc3ccccc3)cc(=O)c2cc1C	1	-6	-3	2	0	-4	·	·
CCOc1ccc(/C=C2\CCC(C3CCCC3)C2=O)cc1 (configuration not stated)	5	-6	9.9*	1	0	-4	-8	-5
CC1Cc2ccccc2N1C(=O)CSc1nc(-c2ccco2)cc(C(F)(F)F)n1 (configuration not stated)	-12	1	13*	-4	0	-2	-2	0
O=C(Nc1ccncc1)c1ccc2c(c1)C(=O)N(CC1CCCO1)C2=O (configuration not stated)	0	5	11*	-15	0	-3	-3	1
COC(=O)c1cc(-c2ccc(C)cc2)n[nH]1	4	4	10*	-4	0	-5	-6	-3
CN(C)/C=C1/N=C(c2ccccc2)OC1=O	7	10	10*	-1	1	-5	4	10
CC(=O)Nc1ccc(Sc2ccc([N+](=O)[O-])o2)cc1	-20	4	10*	-5	0	-7	5	-6
C#CCNC(=O)C[C@H]1C[C@@]2(C(=O)OC)C(=C[C@H](COCc3ccccc3)O[C@@H]2C)N(Cc2ccccc2)C1=O	·	3	1	-3	1	-3	·	·
CCn1c(N)nc2c1c(=O)n(C)c(=O)n2C	15	0	3	-1	0	10	·	·
CN1CCC(=O)N([C@H](CSc2ccc(Br)cc2)Cc2ccccc2)CC1	4	-1	1	1	1	0	·	·
CC(C)CCNC(=O)C1COC(O)(C(Cc2ccccc2)NC(=O)[C@@H](NC(=O)OCc2ccccc2)C(C)C)CN1 (some centres not stated)	·	-3	-1	-2	·	6	·	·
Cc1ccc(NC(=O)COc2cccc3ccc(C)nc23)c(Br)c1	-8	1	13*	-12	0	-3	-8	-5
O=C(NCCC(=O)N1CCN(c2ccccn2)CC1)c1ccc(Br)cc1	8	-1	3	-10	0	7	·	·
C(=NOCc1ccccc1)c1ccccn1	3	13*	1	-5	0	6	-1	-3
Cn1cc(CC(=O)Nc2ccc(Nc3cccnc3)cc2)c2ccccc21	·	-2	0	4	0	-8	·	·
Cc1cc(-c2ccccc2)c(C#N)c(SCC(N)=O)n1	1	1	0	1	0	3	·	·
CS(=O)(=O)OC12CCCN(C1)/C(=C/c1ccc(Cl)cc1)C2 (configuration not stated)	·	3	-2	-2	0	8	·	·
COC(=O)[C@]12CCCCC=C1N(Cc1ccc(OC)cc1)C(=O)[C@@H]2CC(=O)NCCc1ccccc1OC	·	3	0	11	0	14	·	·
Cc1ccc(NC(=O)c2nn(C34CC5CC(CC(C5)C3)C4)cc2[N+](=O)[O-])cc1	-4	14*	12*	-1	1	1	7	11*
O=C(O)c1cc(O)c2c(c1)[C@H]([C@H]1c3cc(C(=O)O)cc(O)c3C(=O)c3c(O[C@@H]4O[C@H](CO)[C@@H](O)[C@H](O)[C@H]4O)cccc31)c1cccc(OC3O[C@H](CO)[C@@H](O)[C@H](O)[C@H]3O)c1C2=O (some centres not stated)	-14	19*	33*	4	0	-38	28*	7
CC(=O)Nc1ccc(NC(=O)C2CCCN(C(=O)c3ccc(Cl)cc3)C2)cc1 (configuration not stated)	3	6	12*	-1	0	6	-2	0
N#Cc1ccc(C23CC4(C2)[C@H](CN(Cc2ccc(-c5ccccc5)cc2)[C@@H]4c2ccccc2)C3c2ccc(Cl)nc2)cc1 (some centres not stated)	18	3	13*	-14	-1	-6	-10	-15
C[C@H]1[C@@H](NC(=O)c2ccc(Cl)cc2)CC[C@@]23CCCN2C(=O)CCC[C@@H]13	·	-1	-2	3	·	-2	·	·
C=CC[C@@H](Cc1ccc(F)cc1)C(=O)OC[C@@H]1CCCN1C(=O)[C@H](CC=C)CC(=O)N(CCO)Cc1ccccc1	11	8	10*	0	0	8	-9	-4
SMILES	NRP1-CendR mod	PLC-beta3 inh	PLC-gamma1 inh	DDE Tn7 FP inh	KLK7 zymogen act	Tn6 DDE FP	PLCg1 ctr	PLCb3 confirm
CC(C)C(=O)N1CC[C@H]2[C@H](CCCN2Cc2cc(F)cc(F)c2)C1	·	3	-3	2	0	-6	·	·
COCc1cc(N2CCN(C(=O)OC(C)(C)C)C[C@H]2C)ccc1N1CCS(=O)(=O)CC1	·	-3	-3	1	0	1	·	·
CC(Sc1nnc(C2CC2)n1-c1ccccc1)C(=O)N1CCNC1=O (configuration not stated)	4	-5	4	9	0	1	·	·
CCOc1ccc(Br)cc1S(=O)(=O)Nc1cccnc1	0	3	-2	1	0	3	·	·
CCOc1ccc(-n2nnnc2SCC(=O)N2CCOCC2)cc1	16	-1	1	-2	0	0	·	·
CCOc1ccc(Cc2nc(C)c(CC(=O)N3CCOCC3)c(=O)[nH]2)cc1	1	3	11*	-10	0	-2	-5	-3
CCCCCn1c(=O)c(C(=O)c2ccccc2)nc2ccccc21	-1	-13	-2	3	0	-2	·	·
Cc1ccc(Cn2cccc2C2=NC(C)CO2)cc1 (configuration not stated)	7	10	11*	-5	-1	-1	0	-8
Cc1ccc(C2=N/C(=C\N(C)C)C(=O)O2)cc1	-10	6	9.6*	-11	0	0	6	7
COc1ccc(NC2CCCN(C(=O)CCc3cn[nH]c3)C2)cc1 (configuration not stated)	-7	-9	10*	-2	1	-12	-3	3
COc1ccc(CC(=O)NCC2CCCN(Cc3cc(OC)cc(OC)c3)C2)cc1 (configuration not stated)	8	1	13*	-2	-1	0	-5	-4
COc1ccc(C=Nn2c(-c3n[nH]c4c3CCC4)n[nH]c2=S)cc1OCc1ccccc1	·	-2	0	-3	-1	-1	·	·
O=C(CNC(=O)c1ccc(Cl)cc1Cl)OCc1ccccc1	4	1	4	-7	0	-1	·	·
CCOc1ccc(C(=O)Nc2ccc3c(c2)OCCO3)cc1[N+](=O)[O-]	4	4	10*	0	-1	5	-1	0
CC1(C)CC(NC(=O)c2ccncc2)CC(C)(C)N1O	6	1	11*	-3	0	3	-9	-5
